# Sampled rows, rich in hits. Any-hit rate of the full collection: about 2.3%.
# Rpn11 inh = Rpn11 (PSMD14) deubiquitinase inhibitors, primary screen, biochemical, fluorescence polarization, uHTS. 26S proteasome non-ATPase regulatory subunit 14 (Homo sapiens), O00487. human 26S proteasome, Ub4-pepOG fluorescence polarization; 20S core pre-blocked with epoxomicin. inhibition, % at 20 µM. 360,000 tested, 0.59% active. AID 588493, 2011;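 active = inhibition at 20 µM, scaled to each plate's controls, above about 33%, limit read from the data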
# Target sequence (O00487 whole entry, looked up): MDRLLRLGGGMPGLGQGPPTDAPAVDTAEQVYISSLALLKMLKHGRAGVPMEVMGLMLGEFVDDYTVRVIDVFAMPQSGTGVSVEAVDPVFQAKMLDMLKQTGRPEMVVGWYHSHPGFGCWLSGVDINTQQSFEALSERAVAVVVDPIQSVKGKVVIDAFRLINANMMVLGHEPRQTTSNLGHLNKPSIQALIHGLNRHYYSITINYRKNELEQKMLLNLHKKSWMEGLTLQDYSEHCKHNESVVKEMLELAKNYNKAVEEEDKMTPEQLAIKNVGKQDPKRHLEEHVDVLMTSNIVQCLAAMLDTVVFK
# TPT1 inhibitor = Candida albicans TPT1 enzyme inhibitors, primary screen, biochemical, fluorescence polarization; AID 1962, 2009; inhibition, % at 5 µM; 300,000 tested, 0.81% active; tRNA 2'-phosphotransferase TPT1 (Candida albicans SC5314); recombinant caTPT1, FP RNA substrate dephosphorylation;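 active = inhibition above the mean of all tested compounds plus 3 SD, set per screening campaign, cut at about 24% in these data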;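 also: plate controls were DMSO alone for no effect and ferristatin control at 100 nM for full effect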
# HNF4A DNA FP = change in binding of human HNF4A to DNA, primary screen, biochemical, fluorescence polarization, FITC-DNA | activity change, % at 10 µM | Hepatocyte nuclear factor 4-alpha (Homo sapiens), P41235 | AID 1224865, 2016 | 1 h | 360,000 tested, 0.3% active; in the data active = activity change above about 30%, passing the limit was not always enough
# Myeloid diff 2 = induction of myeloid progenitor differentiation, primary screen, cell-based, flow cytometry, MLPCN library; calls only at 10 µM; AID 624256, 2012; 360,000 tested, 1% active; ER-HoxA9 myeloid progenitors, lysozyme-GFP differentiation;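 active = normalized GFP-positive differentiation at or above the plate's own cutoff, the solvent-only control mean plus 3 SD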;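 also: cells exposed to compound for four days before flow analysis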
# CSN inh = inhibitors of CSN-mediated cullin deneddylation, primary screen, biochemical, fluorescence polarization, uHTS; inhibition, % at 12.5 µM; COP9 signalosome complex subunit 5 (Homo sapiens), Q92905; Purified CSN, SCF-Nedd8-OG deneddylation; 360,000 tested, 0.38% active; AID 651999, 2013;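 active = pattern-corrected inhibition above about 35%, with an unprinted fluorescence ratio check between 0.5 and 1.5, limit read from the data, passing the limit was not always enough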;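 also: 0% = enzyme with substrate and 100% = substrate without enzyme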
# Target sequence (Q92905 whole entry, looked up, one chain of several): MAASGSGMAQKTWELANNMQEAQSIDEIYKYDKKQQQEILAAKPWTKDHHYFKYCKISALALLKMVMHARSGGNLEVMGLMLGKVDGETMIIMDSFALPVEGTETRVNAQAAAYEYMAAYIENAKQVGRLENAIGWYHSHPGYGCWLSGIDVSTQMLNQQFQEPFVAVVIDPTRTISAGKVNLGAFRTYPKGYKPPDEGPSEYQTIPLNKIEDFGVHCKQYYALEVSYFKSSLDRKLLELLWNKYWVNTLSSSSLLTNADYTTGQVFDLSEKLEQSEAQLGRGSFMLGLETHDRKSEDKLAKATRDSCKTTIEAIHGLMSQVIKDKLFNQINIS
#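 assay system = purified human Csn5 enzyme expressed in HEK293T cells | amount = 0.24 nM enzyme | buffer or medium = Tris/NaCl/DTT buffer, pH 7.5 | reagent = 10 nM SCFSkp2-Nedd8OG | compound = one concentration, 12.5 µM, 0.25% DMSO | times = 90 min reaction at room temperature | signal = FP | read-out basis = % inhibition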
# Rpn11 inh conf = Rpn11 (PSMD14) deubiquitinase inhibitors, confirmation, biochemical, fluorescence polarization, single concentration; shares compounds with Rpn11 inh; purified human 26S proteasome, Ub4-pepOG fluorescence polarization; proteasome pretreated with epoxomicin; inhibition, % at 20 µM; 1,900 tested, 29% active; AID 602318, 2012
# MMP-2 inh = MMP-2 enzyme inhibition, confirmation, counter-screen for RPN11 inhibitor project, biochemical, fluorescence, single concentration. inhibition, % at 20 µM. 1,900 tested, 4% active. recombinant MMP-2, FRET peptide cleavage fluorescence. shares compounds with Rpn11 inh;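 also: human MMP-2 activated beforehand with APMA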
# Thrombin FP = bovine thrombin protease inhibition, confirmation, counter-screen for Rpn11 inhibitor project, biochemical, fluorescence polarization, single concentration. shares compounds with Rpn11 inh. bovine thrombin cleavage of Ub4-pepOG. inhibition, % at 20 µM. 1,900 tested, 13% active. AID 602333, 2012;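 active = mean inhibition at least 40% at 20 µM, or signal 3 deviations below plate average, so some actives read negative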;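 also: plate controls were thrombin with DMSO for no effect and buffer wells lacking thrombin for full effect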
# Active calls of the source: *; i = inactive; / = no result given; + = active, no number. Rule as the data show it, unless noted: active = inhibition above about 40%; inactive = the rest.
SMILES,Rpn11 inh,TPT1 inhibitor,HNF4A DNA FP,Myeloid diff 2,CSN inh,Rpn11 inh conf,MMP-2 inh,Thrombin FP
O=C(Nc1c[nH]c(=O)[nH]c1=O)c1ccc2c(c1)C(=O)N(c1cccc([N+](=O)[O-])c1)C2=O,57.4*,/,-35.3,i,6.2,4.0,-22.3,0.9
O=C(O)CCCCN1C(=O)/C(=C\c2ccc(OCc3ccccc3)c(OCc3ccccc3)c2)SC1=S,42.7*,1.7,-30.5,i,8.3,43.2*,2.4,0.4
COc1cccc(-c2csc(N3CCN(C(=S)Nc4cccc(Cl)c4)CC3)n2)c1,35.4*,-4.5,4.2,i,3.5,18.0,38.9,10.3
COc1ccc(C2=NN(C(=O)c3ccco3)C(c3ccco3)C2)cc1OC (stereo not drawn),7.0,0.1,5.5,i,3.8,/,/,/
CC1CCCC(NC(=O)CCS(=O)(=O)c2cc3c(cc2Cl)NC(=O)CO3)C1C (stereo not drawn),44.1*,-4.8,-3.0,i,3.8,-10.9,-7.5,-15.7
COCCNC(=O)c1c(NC(=O)c2nc(SC)ncc2Cl)sc2c1CCCC2,81.1*,3.0,30.4,i,-0.2,45.2*,-47.5,33.9
O=C(O)CSc1cc(C(=O)c2cc(F)ccc2O)cn2c(=O)c3c(-c4ccccc4)csc3nc12,38.6*,10.5,13.0,i,6.7,15.1,44.0*,22.0
CCOC(=O)c1ccc(-c2ccc3oc(-c4ccsc4)cc(=O)c3c2)cc1F,43.4*,/,-0.3,i,-5.3,-7.6,-20.6,-11.4
Cc1ccc(S(=O)(=O)/C(C#N)=C/c2c(N3CCN(Cc4ccccc4)CC3)nc3ccccn3c2=O)cc1,/,1.8,8.6,i,6.8,/,/,/
COc1ccc(OC)c(N=C(C)C2=C(O)COC2=O)c1,107.9*,-7.0,22.2,i,1.6,-12.8,-56.4,-9.5
Cc1ccc(S(=O)(=O)N2CCN(c3ccccc3)CC2)c(C)c1,-1.1,-6.5,-2.3,i,-0.9,/,/,/
O=c1cc(N2CCc3ccccc3C2)[nH]c(=O)n1Cc1ccc(F)cc1,55.8*,-0.8,1.8,i,5.4,-2.3,-25.8,-12.9
COc1ccc(N2CCN(c3ccc4nnc(CCC(=O)Nc5ccc(C)cc5)n4n3)CC2)cc1,2.5,1.3,2.4,i,1.4,/,/,/
CCN(CC)S(=O)(=O)c1cc(C)ccc1SC,27.8*,0.7,1.3,i,-7.6,-2.6,-21.0,2.4
COCCn1c(SCC(=O)c2c[nH]c3ccccc23)nnc1-c1ccncc1,6.8,-1.0,1.7,i,-6.1,/,/,/
CCN(CC)S(=O)(=O)c1cc(C(=O)OC)ccc1Cl,-8.1,-2.6,2.5,i,1.4,/,/,/
Cc1nc(-c2ccc(C(=O)Nc3ccc(F)cc3)cc2)cs1,61.4*,0.4,4.9,i,5.7,23.7,-10.9,-7.7
CNc1nc(-c2c[nH]c3ccccc23)cs1,15.0,4.0,5.7,i,11.4,/,/,/
Clc1cccc(Sc2ccc(-c3ccccn3)s2)c1,66.7*,-0.8,-37.9,i,0.2,-11.5,-4.2,-15.5
CC1=NN(C(=O)Cn2nc([N+](=O)[O-])c(Br)c2C)C(O)(C(F)(F)F)C1 (stereo not drawn),-4.8,-1.8,-0.8,i,-12.8,/,/,/
COc1cc(/C=C2/C(=O)ON=C2c2ccccc2)ccc1O,0.4,3.5,0.1,i,9.2,/,/,/
COc1ccc2cc(/C=C3\SC(=S)NC3=O)c(N3CCOCC3)nc2c1,55.0*,10.9,24.0,i,20.9,48.2*,24.6,+
COc1cc([C@H]2c3c(cc(OC)c(O)c3OC)C[C@@H](CO)[C@@H]2CO[C@@H]2O[C@H](CO)[C@@H](O)[C@H](O)[C@H]2O)cc(OC)c1O,4.3,1.7,4.3,i,2.8,/,/,/
CO/N=C\Cc1oc(=O)c(NC(=O)c2ccccc2)cc1C(=O)OC,-1.8,7.8,1.7,i,-11.1,/,/,/
COc1ccc(CCC(=O)Nc2ccc(S(=O)(=O)Nc3nccc(C)n3)cc2)cc1,7.1,4.7,2.4,i,6.4,/,/,/
SMILES,Rpn11 inh,TPT1 inhibitor,HNF4A DNA FP,Myeloid diff 2,CSN inh,Rpn11 inh conf,MMP-2 inh,Thrombin FP
N#Cc1ccc(OC(=O)C2CCN(C3=NS(=O)(=O)c4ccccc43)CC2)cc1,-1.1,/,3.7,i,1.3,/,/,/
O=C(N/N=C/c1ccc(N2CCOCC2)s1)c1ccccc1Cl,6.0,10.7,7.2,i,3.4,/,/,/
Cn1c(N/N=C/c2ccccc2)nc2sc3c(c2c1=O)CCC3,52.7*,1.6,28.0,i,-1.7,-8.2,7.3,-7.2
COc1ccc(N=Cc2ccccc2O)cc1,5.8,/,3.6,i,1.1,/,/,/
COC(=O)c1cc(C(=O)c2cc(Cl)ccc2O)coc1=N,0.1,4.4,2.8,i,-6.4,/,/,/
COc1ccc(OC)c(CN2C(=O)CSCC2(C)C(=O)NC(C)C)c1 (stereo not drawn),/,/,-2.5,i,-3.0,/,/,/
COc1ccc(/C=N/NC(=O)c2nnn(-c3nonc3N)c2-c2cccs2)cc1OC,66.5*,0.0,-1.3,i,29.7,21.3,-25.7,-16.4
CC(C)(C)c1ccc(Oc2ccc(N)cn2)cc1,55.5*,5.0,64.3*,+,-78.2,-10.9,-26.9,-20.5
CCCC(=O)NC(c1ccco1)c1cc(Cl)c2cccnc2c1O (stereo not drawn),42.0*,3.4,0.0,i,0.2,11.5,16.5,0.7
CCOC(=O)c1cc2c(=Cc3ccc(N(C)C)cc3)c3ccccc3n2[n+]1C,42.6*,/,57.3*,/,18.6,26.6,-48.4,18.1
O=C(COC(=O)CCN1C(=O)/C(=C\C=C\c2ccccc2)SC1=S)Nc1ccc(Br)cc1,59.2*,13.3,19.0,i,10.3,23.4,-13.3,-32.4
CC(C)N(C(=O)C[n+]1ccc(/C=N/O)cc1)C(C)C,43.6*,-2.4,-0.8,i,0.6,-13.6,-19.6,-25.6
CCCCNC(=S)N(C)/N=C/c1sc(N2CCCCC2)nc1-c1cccs1,/,1.2,/,/,/,/,/,/
Cc1ccc(CN(C(=O)c2csnn2)C(C(=O)NC2CCCC2)c2ccccn2)cc1 (stereo not drawn),48.4*,3.5,0.8,i,-5.5,-22.9,-38.7,-20.0

# High-throughput results from PubChem.
